Measured values reported in ChEMBL document CHEMBL4428110, “Synthesis and bioactivity of novel isoxazole chalcone derivatives on tyrosinase and melanin synthesis in murine B16 cells for the treatment of vitiligo” (Bioorg Med Chem, 2016).
Activity calls are given as the source filed them. The calls are words filed in the database; no cut-off is given here.

Key:
Tyrosinase = biological target: T1, Tyrosinase (Agaricus bisporus, UniProt O42713); assay: Activation of mushroom tyrosinase using L-tyrosine as substrate preincubated for 5 mins followed by substrate addition measured after 30 mins by ELISA
T1 sequence (O42713 whole entry): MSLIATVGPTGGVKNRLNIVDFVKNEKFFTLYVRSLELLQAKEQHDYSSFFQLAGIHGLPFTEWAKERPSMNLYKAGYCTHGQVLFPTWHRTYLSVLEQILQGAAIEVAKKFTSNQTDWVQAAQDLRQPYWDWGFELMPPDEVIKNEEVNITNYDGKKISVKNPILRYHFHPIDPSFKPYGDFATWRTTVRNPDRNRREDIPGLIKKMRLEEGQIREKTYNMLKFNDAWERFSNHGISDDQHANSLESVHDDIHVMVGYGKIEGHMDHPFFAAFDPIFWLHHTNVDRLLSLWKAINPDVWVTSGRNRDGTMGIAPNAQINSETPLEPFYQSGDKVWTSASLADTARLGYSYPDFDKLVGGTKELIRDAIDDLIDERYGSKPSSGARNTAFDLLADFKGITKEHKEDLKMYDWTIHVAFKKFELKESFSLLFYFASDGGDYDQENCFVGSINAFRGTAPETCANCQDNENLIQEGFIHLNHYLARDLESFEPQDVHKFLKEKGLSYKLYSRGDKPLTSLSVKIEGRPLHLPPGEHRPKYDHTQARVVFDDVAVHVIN
In short: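 Mushroom tyrosinase activation: test compounds (0.5–300 μM) in DMSO preincubated with enzyme 5 min at 25–30 °C, then L-tyrosine (2 mM, 0.1 mL) added and incubated a further 30 min; absorbance read at 490 nm. Rate of activation = [(C−D)−(A−B)]/(A−B)×100, A being the enzyme-only system. EC50 reported as mean ± SD of three independent experiments.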

B16-F10 = assay: Cytotoxicity against mouse B16F10 cells assessed as reduction in cell viability at 50 uM after 24 hrs by CCK-8 assay; format: cell-based; details: b16-f10, 24 h
In short: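 Viability: B16F10 cells (DMEM, 10% FBS, 37 °C, 5% CO2) plated at 5×10³ cells/well in 96-well plates, left 12 h, then given fresh medium with 50 μM compound for 24 h. After a cold PBS wash, CCK-8 added for 2 h at 37 °C and absorbance read at 450 nm. Proliferation expressed relative to untreated control; mean ± SD of three experiments.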

[1] = biological target: T2, Tyrosinase (Mus musculus) (UniProt P11344); assay: Activation of tyrosinase in mouse B16F10 cells assessed as melanin production at 50 uM after 48 hrs by spectrophotometric analysis relative to control; format: cell-based
T2 sequence (whole entry): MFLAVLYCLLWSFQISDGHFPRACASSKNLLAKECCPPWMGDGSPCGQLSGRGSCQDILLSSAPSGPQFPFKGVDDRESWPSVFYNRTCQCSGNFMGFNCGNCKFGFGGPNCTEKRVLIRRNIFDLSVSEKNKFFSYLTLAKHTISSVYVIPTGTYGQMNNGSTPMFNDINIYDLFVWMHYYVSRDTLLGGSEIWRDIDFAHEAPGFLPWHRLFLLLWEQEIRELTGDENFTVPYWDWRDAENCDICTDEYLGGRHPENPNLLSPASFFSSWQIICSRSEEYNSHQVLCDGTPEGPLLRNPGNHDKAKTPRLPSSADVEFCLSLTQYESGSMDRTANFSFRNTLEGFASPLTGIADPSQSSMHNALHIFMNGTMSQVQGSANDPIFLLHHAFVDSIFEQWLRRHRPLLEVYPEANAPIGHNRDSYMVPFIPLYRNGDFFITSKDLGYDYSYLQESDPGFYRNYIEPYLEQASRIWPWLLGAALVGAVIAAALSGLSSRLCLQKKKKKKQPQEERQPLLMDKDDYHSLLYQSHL
In short: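 B16F10 cells grown in DMEM with 10% heat-inactivated FBS and penicillin/streptomycin at 37 °C, 5% CO2. Seeded at 5×10⁵ cells/well in 6-well plates for 24 h, then exposed to 50 μM compound for 48 h. After a cold PBS wash, cells were lysed in RIPA buffer 40 min on ice and dissolved in 1 M NaOH 2 h at 60 °C. Melanin was read at 405 nm and normalized; three separate experiments.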

[2] = biological target: T2, Tyrosinase (Mus musculus); assay: Potency index, ratio of compound activity to 8-MOP activity for tyrosinase activation in mouse B16F10 cells assessed as melanin production; format: cell-based

EC50 (Tyrosinase) | Activity [1] | Ratio [2] | Structure (SMILES) | Activity (B16-F10)
21.1 µM | – | – | O=C(/C=C/c1ccc(Cl)cc1)c1ccc(NC(=O)c2ccccc2)cc1 | –
78.1 µM | – | – | O=C(/C=C/c1ccccc1)c1ccc(OCc2cc(-c3ccccc3)no2)cc1 | Non-Toxic
47.2 µM | – | – | COc1ccc(-c2cc(COc3ccc(C(=O)/C=C/c4ccccc4)cc3)on2)cc1 | Non-Toxic
11.4 µM | – | – | O=C(/C=C/c1ccccc1)c1ccc(OCc2cc(-c3ccc(I)o3)no2)cc1 | Non-Toxic
25.8 µM | – | – | Cc1ccc(S(=O)(=O)Nc2ccc(C(=O)/C=C/c3ccc(Cl)cc3)cc2)cc1 | –
25.5 µM | Active | – | O=C(/C=C/c1ccccc1)c1ccc(OCc2cc(-c3cccc(OC(F)(F)F)c3)no2)cc1 | Non-Toxic
5.6 µM | – | – | O=C(/C=C/c1ccccc1)c1ccc(CCc2cn(Cc3cccc(F)c3)nn2)cc1 | –
23.8 µM | – | – | O=C(/C=C/c1ccccc1)c1ccc(OCc2cc(-c3cccc(Cl)c3)no2)cc1 | Non-Toxic
3 µM | Active | – | O=C(/C=C/c1ccccc1)c1ccc(OCc2cc(-c3ccc(Cl)c(F)c3)no2)cc1 | Non-Toxic
> 100 µM | – | – | O=C(/C=C/c1ccccc1)c1ccc(OCc2cc(-c3ccc([N+](=O)[O-])cc3)no2)cc1 | Non-Toxic
17.1 µM | – | – | Cc1ccc(/C=C/C(=O)c2ccc3nc(NC(=O)c4ccccc4)sc3c2)cc1 | –
9.6 µM | – | – | O=C(/C=C/c1ccc(Cl)cc1)c1ccc2nc(NC(=O)c3ccccc3)sc2c1 | –
56.2 µM | – | – | O=C(/C=C/c1ccccc1)c1ccc(OCc2cc(-c3cccs3)no2)cc1 | Non-Toxic
28.9 µM | – | – | CN(C)c1ccc(-c2cc(COc3ccc(C(=O)/C=C/c4ccccc4)cc3)on2)cc1 | Non-Toxic
30.6 µM | – | – | Nc1nc2ccc(C(=O)/C=C/c3ccc(Cl)cc3)cc2s1 | –
11.9 µM | – | – | O=C(/C=C/c1ccccc1)c1ccc(CCc2cn(Cc3cccc(Cl)c3)nn2)cc1 | –
65.3 µM | – | – | COc1ccccc1-c1cc(COc2ccc(C(=O)/C=C/c3ccccc3)cc2)on1 | Non-Toxic
14.6 µM | – | – | O=C(/C=C/c1ccccc1)c1ccc(CCc2cn(Cc3ccc(F)cc3)nn2)cc1 | –
23.9 µM | – | – | O=C(/C=C/c1ccccc1)c1ccc(CCc2cn(Cc3ccc(Cl)cc3)nn2)cc1 | –
6.4 µM | – | – | O=C(/C=C/c1ccccc1)c1ccc(OCc2cc(-c3ccc(F)cc3)no2)cc1 | Non-Toxic
1.3 µM | 463% | 3 | O=C(/C=C/c1ccccc1)c1ccc(OCc2cc(-c3ccc(F)c(F)c3)no2)cc1 | Non-Toxic
35.6 µM | – | – | Cc1ccc(-c2cc(COc3ccc(C(=O)/C=C/c4ccccc4)cc3)on2)o1 | Non-Toxic
21.3 µM | 330% | 4 | O=C(/C=C/c1ccccc1)c1ccc(OCc2cc(-c3cccc(F)c3)no2)cc1 | Non-Toxic
12.7 µM | 57% | – | O=C(/C=C/c1ccccc1)c1ccc(OCc2cc(-c3cc(Cl)cc(Cl)c3)no2)cc1 | Non-Toxic
14.8 µM | 115% | – | COc1c2occc2cc2ccc(=O)oc12 [METHOXSALEN] | –
1.71 µM | – | – | O=C(/C=C/c1ccccc1)c1ccc(CCc2cn(Cc3ccc(Cl)c(Cl)c3)nn2)cc1 | –
> 100 µM | 438% | 4 | O=C(/C=C/c1ccccc1)c1ccc(OCc2cc(-c3ccc4c(c3)OCCO4)no2)cc1 | Non-Toxic
8.1 µM | – | – | O=C(/C=C/c1ccccc1)c1ccc(OCc2cc(-c3ccc(Cl)cc3)no2)cc1 | Non-Toxic
37.4 µM | – | – | COc1cccc(Cn2cc(CCc3ccc(C(=O)/C=C/c4ccccc4)cc3)nn2)c1 | –
2.5 µM | Active | – | O=C(/C=C/c1ccccc1)c1ccc(OCc2cc(-c3ccc(Cl)c(Cl)c3)no2)cc1 | Non-Toxic
